Data published in the M2OR odorant receptor database.

Columns and labels:
Conditions in all cases: stereoisomer not certain
[1] = target: T1, OR52I1 (Homo sapiens) (UniProt Q8NGK6)
T1 sequence (whole entry): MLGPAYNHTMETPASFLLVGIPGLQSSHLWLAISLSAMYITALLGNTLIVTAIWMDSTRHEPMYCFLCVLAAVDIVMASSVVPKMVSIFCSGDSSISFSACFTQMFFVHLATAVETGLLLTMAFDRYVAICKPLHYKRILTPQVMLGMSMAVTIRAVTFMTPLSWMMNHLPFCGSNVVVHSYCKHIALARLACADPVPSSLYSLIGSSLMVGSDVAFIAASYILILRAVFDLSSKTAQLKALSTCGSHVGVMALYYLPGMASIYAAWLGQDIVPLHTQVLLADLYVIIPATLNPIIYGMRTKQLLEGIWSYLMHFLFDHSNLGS
Method in brief: (§1)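 Assay methods differ from source to source, frequently being transient luciferase assays in mammalian cell lines. For each receptor–molecule pair, the label responsive (active) applies when the original authors judged the measured signal statistically different from baseline, and non-responsive (inactive) applies otherwise.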

[2] = target: T2, OR52I2 (Homo sapiens) (UniProt Q8NH67)
T2 sequence (whole entry): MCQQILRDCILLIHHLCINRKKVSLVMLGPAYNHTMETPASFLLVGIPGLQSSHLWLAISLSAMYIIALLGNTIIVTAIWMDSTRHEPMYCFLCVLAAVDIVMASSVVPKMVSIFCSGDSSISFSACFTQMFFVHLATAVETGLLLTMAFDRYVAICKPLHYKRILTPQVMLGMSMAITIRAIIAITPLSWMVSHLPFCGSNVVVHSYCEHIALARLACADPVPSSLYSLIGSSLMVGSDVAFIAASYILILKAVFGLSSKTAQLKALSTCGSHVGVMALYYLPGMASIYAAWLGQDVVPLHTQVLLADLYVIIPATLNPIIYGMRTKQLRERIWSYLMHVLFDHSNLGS
Method in brief: as §1

[3] = target: OR52J3 (Homo sapiens) (UniProt Q8NH60)
Chain of OR52J3 (Homo sapiens) (Q8NH60 whole entry): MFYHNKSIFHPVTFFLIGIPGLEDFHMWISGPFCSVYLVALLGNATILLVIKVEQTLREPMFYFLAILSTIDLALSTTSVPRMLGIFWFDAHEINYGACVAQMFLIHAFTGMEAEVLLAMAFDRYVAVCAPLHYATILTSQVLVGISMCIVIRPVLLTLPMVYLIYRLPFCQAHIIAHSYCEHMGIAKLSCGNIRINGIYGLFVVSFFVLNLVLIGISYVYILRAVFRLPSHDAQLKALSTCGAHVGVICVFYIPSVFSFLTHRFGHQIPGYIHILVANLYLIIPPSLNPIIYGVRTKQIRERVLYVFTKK
Method in brief: as §1

[4] = target: T3, OR52K1 (Homo sapiens) (UniProt Q8NGK4)
T3 sequence (whole entry): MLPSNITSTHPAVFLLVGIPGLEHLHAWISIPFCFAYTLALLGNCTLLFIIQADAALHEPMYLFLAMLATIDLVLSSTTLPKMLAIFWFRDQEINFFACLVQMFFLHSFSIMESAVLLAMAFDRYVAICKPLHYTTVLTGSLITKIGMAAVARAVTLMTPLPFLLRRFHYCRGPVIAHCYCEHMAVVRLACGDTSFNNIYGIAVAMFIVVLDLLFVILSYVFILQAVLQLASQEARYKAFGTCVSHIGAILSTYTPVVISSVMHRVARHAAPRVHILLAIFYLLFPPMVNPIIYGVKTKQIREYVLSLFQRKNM
Method in brief: as §1

[5] = target: T4, OR52K2 (Homo sapiens) (UniProt Q8NGK3)
T4 sequence (whole entry): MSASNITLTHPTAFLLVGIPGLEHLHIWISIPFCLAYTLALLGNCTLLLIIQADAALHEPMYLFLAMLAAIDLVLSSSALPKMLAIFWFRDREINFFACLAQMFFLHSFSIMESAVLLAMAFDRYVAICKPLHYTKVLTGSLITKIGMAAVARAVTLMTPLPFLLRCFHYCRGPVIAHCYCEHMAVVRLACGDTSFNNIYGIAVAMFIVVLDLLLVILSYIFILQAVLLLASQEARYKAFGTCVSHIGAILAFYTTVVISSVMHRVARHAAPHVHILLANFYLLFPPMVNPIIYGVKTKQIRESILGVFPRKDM
Method in brief: as §1

[6] = target: T5, OR52L1 (Homo sapiens) (UniProt Q8NGH7)
T5 sequence (whole entry): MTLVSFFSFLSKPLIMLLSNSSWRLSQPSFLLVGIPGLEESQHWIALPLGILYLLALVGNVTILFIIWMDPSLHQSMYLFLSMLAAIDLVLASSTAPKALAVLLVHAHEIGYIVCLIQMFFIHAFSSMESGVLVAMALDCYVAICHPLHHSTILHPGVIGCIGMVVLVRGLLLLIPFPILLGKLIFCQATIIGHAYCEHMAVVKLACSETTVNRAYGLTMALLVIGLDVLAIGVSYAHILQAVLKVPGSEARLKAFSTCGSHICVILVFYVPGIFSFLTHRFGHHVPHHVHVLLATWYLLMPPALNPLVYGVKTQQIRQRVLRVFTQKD
Method in brief: as §1

[7] = target: T6, OR52M1 (Homo sapiens) (UniProt Q8NGK5)
T6 sequence (whole entry): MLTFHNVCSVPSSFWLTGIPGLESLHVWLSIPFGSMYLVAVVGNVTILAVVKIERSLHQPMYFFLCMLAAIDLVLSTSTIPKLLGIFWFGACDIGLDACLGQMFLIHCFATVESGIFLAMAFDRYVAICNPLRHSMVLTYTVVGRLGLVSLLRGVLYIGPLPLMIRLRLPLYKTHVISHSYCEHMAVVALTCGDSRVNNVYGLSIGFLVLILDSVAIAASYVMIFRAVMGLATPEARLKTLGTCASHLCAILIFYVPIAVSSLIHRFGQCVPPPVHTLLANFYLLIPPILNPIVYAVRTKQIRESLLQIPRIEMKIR
Method in brief: as §1

[8] = target: T7, OR52N1 (Homo sapiens) (UniProt Q8NH53)
T7 sequence (whole entry): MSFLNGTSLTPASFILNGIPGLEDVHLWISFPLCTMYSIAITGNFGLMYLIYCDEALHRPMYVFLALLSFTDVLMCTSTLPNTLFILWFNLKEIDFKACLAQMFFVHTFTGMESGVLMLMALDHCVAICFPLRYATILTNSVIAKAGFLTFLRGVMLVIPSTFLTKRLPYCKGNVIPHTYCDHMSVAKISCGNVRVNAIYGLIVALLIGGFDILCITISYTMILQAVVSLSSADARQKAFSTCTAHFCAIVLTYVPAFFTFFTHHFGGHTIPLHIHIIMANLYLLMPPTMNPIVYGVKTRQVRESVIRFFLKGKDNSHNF
Method in brief: as §1

[9] = target: T8, OR52N2 (Homo sapiens) (UniProt Q8NGI0)
T8 sequence (whole entry): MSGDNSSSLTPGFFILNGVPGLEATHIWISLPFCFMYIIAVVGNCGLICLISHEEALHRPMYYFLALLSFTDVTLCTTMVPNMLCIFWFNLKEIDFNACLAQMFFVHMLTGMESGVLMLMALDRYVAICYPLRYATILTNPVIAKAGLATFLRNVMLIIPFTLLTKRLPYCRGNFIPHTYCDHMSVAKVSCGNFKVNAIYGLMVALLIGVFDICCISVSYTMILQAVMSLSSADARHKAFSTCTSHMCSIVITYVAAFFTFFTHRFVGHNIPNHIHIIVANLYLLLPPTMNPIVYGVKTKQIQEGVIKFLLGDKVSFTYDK
Method in brief: as §1

[10] = target: T9, OR52N4 (Homo sapiens) (UniProt Q8NGI2)
T9 sequence (whole entry): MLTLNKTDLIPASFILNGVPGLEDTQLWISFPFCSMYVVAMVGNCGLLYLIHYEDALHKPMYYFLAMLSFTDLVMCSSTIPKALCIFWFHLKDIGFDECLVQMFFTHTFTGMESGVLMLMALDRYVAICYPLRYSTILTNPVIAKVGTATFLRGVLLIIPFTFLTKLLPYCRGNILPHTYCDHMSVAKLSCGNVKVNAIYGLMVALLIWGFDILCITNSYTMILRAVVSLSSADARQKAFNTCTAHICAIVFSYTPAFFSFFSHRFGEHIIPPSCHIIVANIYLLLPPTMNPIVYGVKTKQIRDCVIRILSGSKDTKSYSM
Method in brief: as §1

[11] = target: T10, OR52N5 (Homo sapiens) (UniProt Q8NH56)
T10 sequence (whole entry): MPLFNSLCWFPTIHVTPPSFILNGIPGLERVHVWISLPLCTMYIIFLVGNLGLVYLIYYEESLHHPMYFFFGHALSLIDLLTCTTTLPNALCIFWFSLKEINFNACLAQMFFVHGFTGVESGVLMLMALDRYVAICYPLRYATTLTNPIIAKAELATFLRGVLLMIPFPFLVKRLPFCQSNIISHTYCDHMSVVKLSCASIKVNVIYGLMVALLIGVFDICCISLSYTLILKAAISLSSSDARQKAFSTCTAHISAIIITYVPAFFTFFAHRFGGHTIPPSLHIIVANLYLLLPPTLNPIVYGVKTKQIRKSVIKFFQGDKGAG
Method in brief: as §1

[12] = target: T11, OR52R1 (Homo sapiens) (UniProt Q8NGF1)
T11 sequence (whole entry): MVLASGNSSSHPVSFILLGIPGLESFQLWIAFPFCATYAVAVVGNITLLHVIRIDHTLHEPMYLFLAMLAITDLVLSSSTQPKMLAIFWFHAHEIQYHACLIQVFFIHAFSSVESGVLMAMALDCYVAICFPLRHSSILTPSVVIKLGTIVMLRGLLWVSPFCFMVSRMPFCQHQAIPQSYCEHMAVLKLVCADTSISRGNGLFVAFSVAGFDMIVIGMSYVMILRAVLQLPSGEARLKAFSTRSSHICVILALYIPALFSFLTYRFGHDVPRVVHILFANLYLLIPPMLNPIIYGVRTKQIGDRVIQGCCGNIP
Method in brief: as §1

[13] = target: T12, OR52W1 (Homo sapiens) (UniProt Q6IF63)
T12 sequence (whole entry): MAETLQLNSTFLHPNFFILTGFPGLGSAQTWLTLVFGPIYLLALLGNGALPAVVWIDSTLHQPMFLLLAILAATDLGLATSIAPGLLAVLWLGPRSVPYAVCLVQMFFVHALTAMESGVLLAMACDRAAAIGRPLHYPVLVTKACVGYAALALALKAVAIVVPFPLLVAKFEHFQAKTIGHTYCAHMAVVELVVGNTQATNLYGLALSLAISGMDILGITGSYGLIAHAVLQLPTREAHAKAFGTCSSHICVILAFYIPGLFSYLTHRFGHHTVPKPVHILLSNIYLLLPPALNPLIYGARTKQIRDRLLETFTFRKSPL
Method in brief: as §1

[14] = target: OR52Z1P (Homo sapiens) (UniProt P0C646)
Chain of OR52Z1P (Homo sapiens) (P0C646 whole entry): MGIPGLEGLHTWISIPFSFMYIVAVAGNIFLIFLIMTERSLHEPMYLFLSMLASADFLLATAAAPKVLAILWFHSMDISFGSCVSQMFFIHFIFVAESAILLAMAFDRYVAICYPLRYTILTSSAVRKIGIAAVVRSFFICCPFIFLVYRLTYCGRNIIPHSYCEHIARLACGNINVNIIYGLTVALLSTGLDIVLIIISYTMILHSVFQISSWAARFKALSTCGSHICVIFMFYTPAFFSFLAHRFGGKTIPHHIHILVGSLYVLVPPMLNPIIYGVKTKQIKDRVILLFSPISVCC
Method in brief: as §1

[15] = target: T13, OR56A1 (Homo sapiens) (UniProt Q8NGH5)
T13 sequence (whole entry): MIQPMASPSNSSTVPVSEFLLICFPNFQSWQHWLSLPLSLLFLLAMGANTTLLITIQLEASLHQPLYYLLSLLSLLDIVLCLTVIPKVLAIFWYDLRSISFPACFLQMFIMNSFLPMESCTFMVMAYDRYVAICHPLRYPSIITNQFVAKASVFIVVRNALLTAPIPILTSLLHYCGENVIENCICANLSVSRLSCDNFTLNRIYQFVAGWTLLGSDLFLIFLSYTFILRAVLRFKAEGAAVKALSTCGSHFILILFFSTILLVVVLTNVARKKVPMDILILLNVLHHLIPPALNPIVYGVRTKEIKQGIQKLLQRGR
Method in brief: as §1

[16] = target: T14, OR56A3 (Homo sapiens) (UniProt Q8NH54)
T14 sequence (whole entry): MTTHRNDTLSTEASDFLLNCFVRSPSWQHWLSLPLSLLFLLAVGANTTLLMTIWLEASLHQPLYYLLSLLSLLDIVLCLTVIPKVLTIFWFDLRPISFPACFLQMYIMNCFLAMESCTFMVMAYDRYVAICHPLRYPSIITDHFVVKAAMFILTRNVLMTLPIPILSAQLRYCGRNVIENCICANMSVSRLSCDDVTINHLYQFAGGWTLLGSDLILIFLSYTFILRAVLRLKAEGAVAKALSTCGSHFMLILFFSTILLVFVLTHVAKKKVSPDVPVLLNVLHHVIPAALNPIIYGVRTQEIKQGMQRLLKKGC
Method in brief: as §1

[17] = target: T15, OR56A4 (Homo sapiens) (UniProt Q8NGH8)
T15 sequence (whole entry): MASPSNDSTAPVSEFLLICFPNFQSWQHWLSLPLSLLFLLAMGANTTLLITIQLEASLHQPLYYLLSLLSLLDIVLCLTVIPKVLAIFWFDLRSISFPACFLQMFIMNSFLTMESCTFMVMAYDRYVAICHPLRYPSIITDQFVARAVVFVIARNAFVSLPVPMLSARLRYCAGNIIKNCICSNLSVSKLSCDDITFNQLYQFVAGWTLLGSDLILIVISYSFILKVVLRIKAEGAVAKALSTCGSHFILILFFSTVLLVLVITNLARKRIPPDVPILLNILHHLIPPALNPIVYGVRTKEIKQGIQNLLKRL
Method in brief: as §1

[18] = target: T16, OR56A5 (Homo sapiens) (UniProt P0C7T3)
T16 sequence (whole entry): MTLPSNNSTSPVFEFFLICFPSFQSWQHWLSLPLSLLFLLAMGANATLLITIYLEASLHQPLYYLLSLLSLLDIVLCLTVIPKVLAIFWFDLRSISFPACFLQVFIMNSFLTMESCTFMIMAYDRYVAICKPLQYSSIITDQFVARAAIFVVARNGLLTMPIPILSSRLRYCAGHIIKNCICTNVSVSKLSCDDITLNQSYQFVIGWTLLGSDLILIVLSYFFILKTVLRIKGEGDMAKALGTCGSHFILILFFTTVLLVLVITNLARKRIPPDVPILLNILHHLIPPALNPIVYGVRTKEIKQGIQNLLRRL
Method in brief: as §1

[19] = target: T17, OR56B1 (Homo sapiens) (UniProt Q8NGI3)
T17 sequence (whole entry): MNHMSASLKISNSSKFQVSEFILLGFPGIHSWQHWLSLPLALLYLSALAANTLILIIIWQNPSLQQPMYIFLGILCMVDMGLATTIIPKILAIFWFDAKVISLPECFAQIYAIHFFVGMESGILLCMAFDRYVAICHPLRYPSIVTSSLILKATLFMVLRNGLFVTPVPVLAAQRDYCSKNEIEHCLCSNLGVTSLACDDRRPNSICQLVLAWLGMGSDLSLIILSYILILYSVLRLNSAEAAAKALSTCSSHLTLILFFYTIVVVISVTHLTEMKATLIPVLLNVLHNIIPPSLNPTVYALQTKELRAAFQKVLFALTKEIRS
Method in brief: as §1

Measured: odorant receptor agonist call

CC(=O)c1c(C)c([N+](=O)[O-])c(C(C)(C)C)c([N+](=O)[O-])c1C
inactive: [1] | [2] | [3] | [4] | [5] | [6] | [7] | [8] | [9] | [10] | [11] | [12] | [13] | [14] | [15] | [16] | [17] | [18] | [19]
